ChEMBL document CHEMBL5724801, “EUbOPEN Chemogenomics Library - Multiplex” (2024)
Where “and” joins values, the source holds several entries; their conditions need not be identical. Identical values can stand only once.

System: Fibroblast
Test: Multiplex assay against human fibroblast
Assay type: toxicity, cell-based
In short: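 With compound added, live cells were imaged on a CQ1 microscope at 37°C and 5% CO2; staining with Hoechst33342, BioTracker Green Microtubule Cytoskeleton Dye, MitoTracker Red and Annexin V Alexa Fluor 680 had been done at seeding. The CellPathfinder machine-learning gating scheme split cells into Hoechst high-intensity objects or normal cells, normal cells into healthy, pyknosed or fragmented nuclei, and pyknosed cells into mitotic or apoptotic. The tubulin, mitochondrial-mass and membrane-permeability phenotypes are per cents of healthy-nucleus cells.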

[1] = 12 h, 1 µM, compound concentration 1 uM
[2] = 12 h, 10 µM, compound concentration 10 uM
[3] = 24 h, 1 µM, compound concentration 1 uM
[4] = 24 h, 10 µM, compound concentration 10 uM
[5] = 48 h, 1 µM, compound concentration 1 uM
[6] = 48 h, 10 µM, compound concentration 10 uM

In the case of CN1CCC(C(=O)c2cccc(NC(=O)c3c(F)cc(F)cc3F)n2)CC1, the “Population Apoptotic (%)” value [1] is reported as 28% and 40%, the “Population Fragmented Nuclei (%)” value [1] is reported as 16% and 28% and the “Population Healthy Nuclei (%)” value [1] is reported as 64% and 53%. The “Population Hoechst High Intensity Objects (%)” value [1] was 3% and 2%, the “Population Membrane Permeable-Phenotype (%)” value [1] was 1% and 5% and the “Population Mitochondria Different-Phenotype (%)” value [1] was 4% and 10%. The “Population Mitotic Cells (%)” value [1] was 71% and 60%, the “Population Normal (%)” value [1] was 96% and 97% and the “Population Pyknosed Nuclei (%)” value [1] was 18%. The “Population Tubulin-Different-Phenotype (%)” value [1] was 28% and 43%, the “Total Cell Count” value [1] was 153 and 142 and the “Population Apoptotic (%)” value [2] was 32% and 36%. For the same compound, the “Population Fragmented Nuclei (%)” value [2] was 12% and 23%, the “Population Healthy Nuclei (%)” value [2] was 74% and 54% and the “Population Hoechst High Intensity Objects (%)” value [2] was 4%. For the same compound, the “Population Membrane Permeable-Phenotype (%)” value [2] was 1% and 6%, the “Population Mitochondria Different-Phenotype (%)” value [2] was 7% and 6% and the “Population Mitotic Cells (%)” value [2] was 67% and 63%. The “Population Normal (%)” value [2] was 95%, the “Population Pyknosed Nuclei (%)” value [2] was 13% and 22% and the “Population Tubulin-Different-Phenotype (%)” value [2] was 42% and 63%. For the same compound, the “Total Cell Count” value [2] was 266 and 142, the “Population Apoptotic (%)” value [3] was 45% and 40% and the “Population Fragmented Nuclei (%)” value [3] was 12% and 34%. The “Population Healthy Nuclei (%)” value [3] was 74% and 43%, the “Population Hoechst High Intensity Objects (%)” value [3] was 1% and the “Population Membrane Permeable-Phenotype (%)” value [3] was 0% and 6%. The “Population Mitochondria Different-Phenotype (%)” value [3] was 2% and 10%, the “Population Mitotic Cells (%)” value [3] was 55% and 59% and the “Population Normal (%)” value [3] was 98%. The “Population Pyknosed Nuclei (%)” value [3] was 12% and 21%, the “Population Tubulin-Different-Phenotype (%)” value [3] was 21% and 45% and the “Total Cell Count” value [3] was 156 and 148. For the same compound, the “Population Apoptotic (%)” value [4] was 54% and 37%, the “Population Fragmented Nuclei (%)” value [4] was 13% and 30% and the “Population Healthy Nuclei (%)” value [4] was 71% and 50%. The “Population Hoechst High Intensity Objects (%)” value [4] was 3% and 2%, the “Population Membrane Permeable-Phenotype (%)” value [4] was 0% and 5% and the “Population Mitochondria Different-Phenotype (%)” value [4] was 6% and 8%. For the same compound, the “Population Mitotic Cells (%)” value [4] was 45% and 62%, the “Population Normal (%)” value [4] was 96% and 97% and the “Population Pyknosed Nuclei (%)” value [4] was 14% and 19%. For the same compound, the “Population Tubulin-Different-Phenotype (%)” value [4] was 37% and 65%, the “Total Cell Count” value [4] was 258 and 153 and the “Population Apoptotic (%)” value [5] was 71% and 56%. The “Population Fragmented Nuclei (%)” value [5] was 16% and 42%, the “Population Healthy Nuclei (%)” value [5] was 74% and 46% and the “Population Hoechst High Intensity Objects (%)” value [5] was 3% and 2%. For the same compound, the “Population Membrane Permeable-Phenotype (%)” value [5] was 0% and 5%, the “Population Mitochondria Different-Phenotype (%)” value [5] was 1% and 5% and the “Population Mitotic Cells (%)” value [5] was 28% and 43%. The “Population Normal (%)” value [5] was 96% and 97%, the “Population Pyknosed Nuclei (%)” value [5] was 8% and 10% and the “Population Tubulin-Different-Phenotype (%)” value [5] was 25% and 67%. The “Total Cell Count” value [5] was 164 and 156, the “Population Apoptotic (%)” value [6] was 71% and 54% and the “Population Fragmented Nuclei (%)” value [6] was 17% and 36%. For the same compound, the “Population Healthy Nuclei (%)” value [6] was 71% and 55%, the “Population Hoechst High Intensity Objects (%)” value [6] was 5% and 3% and the “Population Membrane Permeable-Phenotype (%)” value [6] was 0% and 3%. For the same compound, the “Population Mitochondria Different-Phenotype (%)” value [6] was 7% and 3%, the “Population Mitotic Cells (%)” value [6] was 28% and 45% and the “Population Normal (%)” value [6] was 94% and 96%. The “Population Pyknosed Nuclei (%)” value [6] was 10% and 7%, the “Population Tubulin-Different-Phenotype (%)” value [6] was 40% and 69% and the “Total Cell Count” value [6] was 272 and 152.

For CCc1nn2c(C)cc(C)nc2c1Cc1ccc(-c2nnc(C3CCNCC3)o2)cc1, the “Population Apoptotic (%)” value [1] was 34% and 45%, the “Population Fragmented Nuclei (%)” value [1] was 17% and 19% and the “Population Healthy Nuclei (%)” value [1] was 63% and 46%. For the same compound, the “Population Hoechst High Intensity Objects (%)” value [1] was 2% and 6%, the “Population Membrane Permeable-Phenotype (%)” value [1] was 2% and the “Population Mitochondria Different-Phenotype (%)” value [1] was 5% and 13%. The “Population Mitotic Cells (%)” value [1] was 65% and 54%, the “Population Normal (%)” value [1] was 97% and 93% and the “Population Pyknosed Nuclei (%)” value [1] was 19% and 33%. The “Population Tubulin-Different-Phenotype (%)” value [1] was 35% and 62%, the “Total Cell Count” value [1] was 153 and 167 and the “Population Fragmented Nuclei (%)” value [2] was 19% and 38%. The “Population Healthy Nuclei (%)” value [2] was 62% and 44%, the “Population Hoechst High Intensity Objects (%)” value [2] was 5% and 3% and the “Population Membrane Permeable-Phenotype (%)” value [2] was 0% and 5%. For the same compound, the “Population Mitochondria Different-Phenotype (%)” value [2] was 19% and 14%, the “Population Mitotic Cells (%)” value [2] was 48% and 85% and the “Population Normal (%)” value [2] was 94% and 96%. For the same compound, the “Population Pyknosed Nuclei (%)” value [2] was 18% and 17%, the “Population Tubulin-Different-Phenotype (%)” value [2] was 72% and 79% and the “Total Cell Count” value [2] was 188 and 162. For the same compound, the “Population Apoptotic (%)” value [3] was 52% and 56%, the “Population Fragmented Nuclei (%)” value [3] was 17% and 26% and the “Population Healthy Nuclei (%)” value [3] was 68% and 49%. The “Population Hoechst High Intensity Objects (%)” value [3] was 1% and 7%, the “Population Membrane Permeable-Phenotype (%)” value [3] was 0% and 6% and the “Population Mitotic Cells (%)” value [3] was 47% and 43%. The “Population Normal (%)” value [3] was 98% and 92%, the “Population Pyknosed Nuclei (%)” value [3] was 13% and 23% and the “Population Tubulin-Different-Phenotype (%)” value [3] was 35% and 65%. The “Total Cell Count” value [3] was 153 and 177, the “Population Apoptotic (%)” value [4] was 53% and 56% and the “Population Fragmented Nuclei (%)” value [4] was 17% and 40%. The “Population Healthy Nuclei (%)” value [4] was 64% and 42%, the “Population Hoechst High Intensity Objects (%)” value [4] was 9% and 3% and the “Population Membrane Permeable-Phenotype (%)” value [4] was 0% and 11%. The “Population Mitochondria Different-Phenotype (%)” value [4] was 22% and 16%, the “Population Mitotic Cells (%)” value [4] was 46% and 44% and the “Population Normal (%)” value [4] was 90% and 96%. For the same compound, the “Population Pyknosed Nuclei (%)” value [4] was 17%, the “Population Tubulin-Different-Phenotype (%)” value [4] was 79% and 80% and the “Total Cell Count” value [4] was 185 and 151. For the same compound, the “Population Apoptotic (%)” value [5] was 76% and 62%, the “Population Fragmented Nuclei (%)” value [5] was 21% and 30% and the “Population Healthy Nuclei (%)” value [5] was 70% and 54%. The “Population Hoechst High Intensity Objects (%)” value [5] was 4%, the “Population Membrane Permeable-Phenotype (%)” value [5] was 1% and 3% and the “Population Mitochondria Different-Phenotype (%)” value [5] was 2% and 12%. The “Population Mitotic Cells (%)” value [5] was 23% and 37%, the “Population Normal (%)” value [5] was 95% and the “Population Pyknosed Nuclei (%)” value [5] was 7% and 14%. For the same compound, the “Population Tubulin-Different-Phenotype (%)” value [5] was 32% and 54%, the “Total Cell Count” value [5] was 172 and 168 and the “Population Apoptotic (%)” value [6] was 84% and 54%. The “Population Fragmented Nuclei (%)” value [6] was 23% and 45%, the “Population Healthy Nuclei (%)” value [6] was 62% and 47% and the “Population Hoechst High Intensity Objects (%)” value [6] was 9% and 2%. For the same compound, the “Population Membrane Permeable-Phenotype (%)” value [6] was 0% and 2%, the “Population Mitochondria Different-Phenotype (%)” value [6] was 16% and 17% and the “Population Mitotic Cells (%)” value [6] was 15% and 45%. For the same compound, the “Population Normal (%)” value [6] was 90% and 97%, the “Population Pyknosed Nuclei (%)” value [6] was 13% and 7% and the “Population Tubulin-Different-Phenotype (%)” value [6] was 73% and 78%. The “Total Cell Count” value [6] was 208 and 161.
